Where two headings read alike, the source gives them in different places.
Assays:
[1] = Viability of uninfected PBMCs; format: cell-based, human; conditions: human, CC50, uninfected PBMCs, Viacount dye
PBMCs = experiment: Viability of uninfected PBMCs; format: cell-based, human; conditions: 6 days, Viacount dye
J-Lat 9.2 cells = experiment: LRA-induced provirus expression; format: cell-based; conditions: J-Lat 9.2, 24 h
J-Lat 10.6 cells [2] = experiment: LRA-induced provirus expression; format: cell-based; conditions: J-Lat 10.6, 24 h
OM-10.1 cells = experiment: TNFα-induced provirus expression; format: cell-based; conditions: 24 h, read-out: TNFα EC50, inhibition of provirus expression
In short: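 OM-10.1 cells seeded at 200,000 cells/well and co-treated with 1 ng/mL TNFα plus test compound or 0.1% DMSO for 24 h. Cells were fixed, permeabilized, stained for intracellular p24Gag (KC57-RD1) and scored on live-gated cells by flow cytometry. EC50s were derived after normalizing to TNFα-only controls.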

Jurkat cells = experiment: Jurkat cell viability, 24 h; format: cell-based; conditions: 0.3 μM
J-Lat 10.6 cells [3] = format: cell-based
class I and II HDAC = experiment: Cellular HDAC activity assay; format: cell-based
[4] = test system: HIV RNA in CD4+ T cell culture supernatants; experiment: Spontaneous viral RNA production in primary CD4+ T cells from donors with HIV; format: cell-based, human
primary CD4+ T cells = experiment: Live cell counting of primary CD4+ T cell cultures; format: cell-based, human; conditions: 30 nM
In short: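 CD4+ T cells came from five HIV-infected donors on suppressive ART (<50 copies/mL for ≥3 years), isolated from PBMCs by negative selection. 10⁶ cells per 1 mL R20+ (20% FBS) received 0.1% DMSO or 30 nM test compound for 24 h. Alternatively: 72 h treatment, wash, re-treatment in R20+ plus IL-2 for 72–96 h, wash, then 24 h compound-free. Cells were counted visually by trypan blue.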

[5] = read-out: TNFα EC50, inhibition of provirus expression
[6] = 30 nM for 6 – 7 days, washed, 24 hours without compound

CN1CC[C@H](c2c(O)cc(O)c3c(=O)cc(-c4ccccc4Cl)oc23)[C@H](O)C1 [Flavopiridol, flavopiridol]
CC50 at 6 days [1]: 250 ± 60 nM
CC50 (PBMCs): 220 ± 40 nM
EC50 (J-Lat 9.2 cells; read-out: Panobinostat EC50, inhibition of provirus expression): 28 ± 3 nM
EC50 (J-Lat 9.2 cells; read-out: Prostratin EC50, inhibition of provirus expression): 9 ± 1 nM
EC50 (J-Lat 9.2 cells; [5]): 8 ± 0.4 nM
EC50 (J-Lat 10.6 cells [2]; read-out: HMBA EC50, inhibition of provirus expression): 99 ± 2 nM
EC50 (J-Lat 10.6 cells [2]; read-out: JQ1 EC50, inhibition of provirus expression): 14 ± 2 nM
EC50 (J-Lat 10.6 cells [2]; [5]): 19 ± 1 nM
EC50 (OM-10.1 cells): 13 ± 0.8 nM
viability reduced vs 0.1% DMSO (Jurkat cells): 38.8 ± 25%
GFP expression 14 days following washout, % of control levels (J-Lat 10.6 cells [3]; 10 nM for 21 days, J-Lat 10.6): 59.7 ± 15.2%
GFP expression 24 hours after washing, % of control GFP levels (J-Lat 10.6 cells [3]; 10 nM for 21 days, washed, 24 h drug-free, J-Lat 10.6): 32.4 ± 3.6%
GFP expression before wash-out, % of untreated cells (J-Lat 10.6 cells [3]; 10 nM, 21 days, J-Lat 10.6): 26.2 ± 9.6%
reduction of spontaneous GFP expression vs 0.1% DMSO (J-Lat 10.6 cells [3]; 10 nM, 21 days, J-Lat 10.6): 73.8 ± 9.6%
duration of reinforced latency following withdrawal in vitro (J-Lat 10.6 cells [3]; J-Lat 10.6, after 21 days' treatment): ≥ 14 days
IC50 (class I and II HDAC; read-out: HDAC Inhibition IC50, Jurkat cells, 90 min, HDAC-Glo I/II): > 1000 nM
HDAC inhibition (class I and II HDAC; up to 1 μM, Jurkat): no HDAC inhibition was observed
average reduction in total viral RNA across all cultures [4, 6]: 96.8%
cultures with reduced viral RNA production [4, 6]: 4 of 5
cultures with no viral RNA detected ([4]; 30 nM for 6 – 7 days, washed, 24 hours, limit of detection 200 copies/mL): two
average increase in viral RNA vs 0.1% DMSO ([4]; 30 nM, 24 hours): 7.1 fold
HIV RNA in culture supernatant ([4]; 30 nM, 24 hours, CD4+ T cells from five donors with HIV): 1.7*10^9 ± 3.1*10^9 viral copies/mL
live cell count (primary CD4+ T cells; 24 hours): 1.2*10^6 ± 5.6*10^5 cells/mL
live cell count (primary CD4+ T cells; after 6 – 7 days): 1.3*10^6 ± 3.9*10^5 cells/mL

Reference: publication PMC8052299 (Biochemical pharmacology, 2021)
